Assay outcomes as filed in PubChem.
HUVEC prolif 384: human endothelial cell proliferation inhibition; 86,000 tested, 1.1% active; viability, % at 10 µM (by protocol); HUVEC proliferation, CellTiter-Glo luminescence, 72 h; hits give low values;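 active = viability at or below 30%; inactive = viability above 30%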;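 also: 100% = median luminescence of DMSO-only cell control wells on each plate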
HCT116 bCat-KO: beta-catenin-lacking colon tumor cell growth suppression. HCT116 beta-catenin knockout viability, CellTiter-Glo, 60 h; hits give low values. viability, % at 10 µM. 140,000 tested, 1.5% active;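 active = viability at or under a set limit, the compound median less 4 SD, cut at about 6% in these data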;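 also: 0% = Hyamine 1622 control at 20 µM and 100% = untreated cell control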
Fibroblast inh: blocks proliferation of human lung fibroblasts; LL 47 human lung fibroblast viability, ATP luminescence; hits give low values; viability, % at 10 µM; 85,000 tested, 1.1% active;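 active = viability at or below 50% in the single dose screen; inactive = viability above 50%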;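 also: compound exposure lasted 72 h before the ATP readout; 100% = median luminescence of untreated cell-only wells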
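Assay system: human lung fibroblast line LL 47, low passage. Input: 1,150 fibroblasts seeded per well. Times: overnight cell rest, 72 h compound treatment at 37 °C. Evaluation: % viability of median cell-only signal. Technique: luminescent ATP detection, CellTiter-Glo. Control set: cell-only wells, no compound.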
H69AR inhibit: blocks growth of human H69AR lung tumor cells. H69AR lung tumor viability, ATP luminescence, 72 h; hits give low values. viability, % at 10 µM. 85,000 tested, 6% active. AID 598;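 active = viability at or below 40%; inactive = viability above 40%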;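 also: multidrug resistant small cell line overexpressing MRP-1 efflux transporter; 100% = mean luminescence of untreated control wells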
PTEN del growth: PTEN-deleted cell growth suppression; HCT116 PTEN-null viability, CellTiter-Glo, 60 h; hits give low values; viability, % at 10 µM; 140,000 tested, 1.2% active;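 active = viability at or below a set limit, 4 SD under the median of all tested compounds, cut at about 3.7% in these data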;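 also: PTEN knockout HCT116 line with beta catenin targeted HCT116 as companion control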
An asterisk follows results filed as active; x = no result shown. The sample as a whole holds a higher share of hits than the screen did.

SMILES | HUVEC prolif 384 | HCT116 bCat-KO | Fibroblast inh | H69AR inhibit | PTEN del growth
Cc1ccc(NC(=O)CC2S/C(=N/c3nccs3)N(C)C2=O)c(C)c1 (stereo not given) | 101 | 91 | 107 | 96 | 98
COc1ccc(-c2nnn(CC(=O)NCc3ccccc3)n2)cc1OC | 99 | 86 | 92 | 95 | 86
COc1cc(/C=N/Nc2snc(SC)c2C#N)cc(OC)c1OC | 60 | 14 | 71 | 24* | 15
Cn1c(C(=O)N2CCN(c3ccc(Cl)cc3)CC2)cc2c(=O)[nH]c3ccccc3c21 | 74 | 23 | 102 | 34* | 45
CC(C)(O)C#Cc1ccc(C(=O)NCc2cccs2)s1 | 89 | 112 | 101 | 74 | 118
CCc1ccc(NC(=O)CSc2nc3n[nH]c(C)c3c(=N)n2-c2cccc(OC)c2)cc1 | 64 | 21 | 60 | 10* | 30
O=C(Nc1ccc(Cl)c(-c2nc3ccccc3[nH]2)c1)c1ccc2c(c1)OCO2 | x | 77 | x | x | 63
CN(C(=O)c1ccc(C(=O)N(C)C2CCCCC2)cc1)C1CCCCC1 | 95 | x | 89 | 90 | x
CCC(C(=O)O/N=C(\N)c1ccc(C)cc1)c1ccccc1 (stereo not given) | 86 | 100 | 93 | 53 | 100
CCOC(=O)Cc1csc(NC(=O)c2ccc(Cl)nc2)n1 | 83 | 61 | 96 | 29* | 53
CCn1ncc(C2=NOC(C(=O)Nc3cc(OC)c(Cl)cc3OC)C2)c1C (stereo not given) | 92 | 99 | 97 | 39* | 102
COc1ccc(/C=C/C(=O)c2ccccc2O)cc1 | x | 65 | x | x | 72
O=C(c1ccc2c(c1)OCO2)N(c1ccc(Cl)cc1)C1C=CS(=O)(=O)C1 (stereo not given) | 99 | 89 | 95 | 74 | 88
NS(=O)(=O)c1cnccc1Nc1ccc(Cl)cc1 | x | 104 | x | x | 101
CCOC(=O)c1cc2c(N)c(C(=O)c3cc(C#N)c(SC)nc3C)sc2nc1C | 42 | 66 | x | 16* | 17
O=C(/C=C/c1ccccc1)c1ccc2c3c(cccc13)CC2 | x | 1.4* | x | x | 1.8*
Cc1ccc2c(c1)N(CCC(=O)NCCCOC(C)C)C(=O)C(C)O2 (stereo not given) | 98 | 94 | 102 | 84 | 94
CC(C)CN(CCC(=O)O)CC(C)C | 98 | 98 | 106 | 77 | 102
O=C(Cn1nnc(-c2ccccc2)n1)NCc1ccco1 | 102 | 90 | 99 | 107 | 87
Cc1ccc(-c2nn(CC(N)=O)c(=O)c3ccccc23)cc1S(=O)(=O)N(C)C | 93 | 83 | 98 | 93 | 93
O=c1oc2ccccc2c2c1C(c1ccc(Cl)cc1)Nc1ccc3ccccc3c1-2 (stereo not given) | x | 73 | x | x | 76
Nc1nnc(Cc2ccc(Cl)c(Cl)c2)s1 | 95 | 89 | 93 | 85 | 84
C(=N\Nc1ncnc2sc3c(c12)CCC3)/c1cccs1 | x | 2.1* | x | x | 2.5*
O=C(c1ccco1)N1CCN(C(=O)N2c3ccccc3Sc3ccccc32)CC1 | 38 | 14 | 50 | 32* | 14
COc1cc2cc(C(c3nnnn3C3CCCC3)N3CCCCC3)c(=O)[nH]c2cc1OC (stereo not given) | 91 | 93 | 95 | 90 | 98
SMILES | HUVEC prolif 384 | HCT116 bCat-KO | Fibroblast inh | H69AR inhibit | PTEN del growth
CC1=C(C)/C(=N\OS(=O)(=O)c2ccccc2)C=CC1=O | 3.8* | 34 | 3.5* | 1.5* | 17
CCCc1nc2oc3c(NCCN(C)C)ncnc3c2c2c1CCCC2 | 39 | 2.0* | 4.3* | 8.9* | 1.8*
CCCCCn1c(=NC(=O)c2ccco2)c(C(=O)OCC)cc2c(=O)n3ccccc3nc21 | 92 | 78 | 89 | 27* | 76
CCOC(=O)C1=C(CC)Nc2ccccc2N=C1NC(=O)Nc1ccc(Cl)c(Cl)c1 | x | 2.6* | x | x | 2.6*
COc1ccc(OC)c(C2=NOC(C(=O)NCc3ccco3)C2)c1 (stereo not given) | 80 | 72 | 95 | 33* | 64
COC(=O)c1ccccc1NC(=O)CN1CCC(n2nnc3cc(C)ccc32)CC1 | 82 | x | 99 | 82 | x
COc1ccc(C(C[N+](=O)[O-])c2c(-c3ccccc3)cc3ccccn23)cc1OC (stereo not given) | 81 | 41 | 66 | 26* | 49
Cc1ccc(NC2=C/C(=N\S(=O)(=O)c3cccs3)c3ccccc3C2=O)c(C)c1 | 2.9* | 1.5* | 2.2* | 2.0* | 1.3*
CCn1ncc(C2=NOC(C(=O)NCC(C)C)C2)c1C (stereo not given) | 95 | 89 | 105 | 98 | 86
CCCn1c(NC(=O)C2CCN(S(=O)(=O)c3cccs3)CC2)nc2ccccc21 | 72 | 10 | 65 | 39* | 8
COc1ccc(OCCn2cc(/C(N)=N/O)c3ccccc32)cc1 | 85 | 66 | 84 | 58 | 79
